# High-throughput results deposited in PubChem BioAssay by several laboratories.
# aSyn UTR inh: MLPCN primary screen, SNCA 5' untranslated region | alpha-synuclein 5'UTR reporter, inhibitor activity | inhibition, % (tested at 7.5 µM) | 300,000 compounds, 0.82% hits; in the data active = inhibition above about 60%; inconclusive = no clear call, values can overlap the other calls;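 also: H4 neuroglioblastoma cells stably carrying SNCA 5'UTR luciferase fusion; 0% = DMSO wells and 100% = positive control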
# Hep lipid drop: inhibitors of hepatocyte lipid droplet formation, primary screen, imaging, high-throughput imaging, BODIPY stain | AML12 mouse hepatocytes, oleate lipid droplets | inhibition, % at 6.5 µM | 240,000 compounds, 0.4% hits | AID 1656, 2009;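 active = lipid droplet intensity inhibited by at least 50%, with more than 500 cells counted; inconclusive = wells with under 300 cells, treated as cytotoxic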
#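 Assay system: AML12 mouse liver cells | Compound: 6.5 µM single-point dosing | Schedule: Overnight exposure | Technique: Fluorescence imaging, 20x objective, two fields per well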
# H9c2 TAG inh: inhibitors of triacylglycerol accumulation, primary screen, cell-based, uHTS, fluorescence, H9c2; H9c2 cells, Nile Red lipid (TAG) fluorescence; cells loaded with 200 µM oleic acid; inhibition, % at 12.5 µM; 230,000 compounds, 0.66% hits;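 active = pattern-corrected inhibition of lipid staining of at least 50% with the nuclear-stain viability signal not falling by more than 50%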;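 also: 0% = DMSO wells and 100% = triacsin C control wells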
# APP transl inh: inhibitors of APP translation via 5'UTR reporter, primary screen, APP 5'UTR luciferase, SH-SY5Y cells; AID 1285, 2008; inhibition, % at 2 µM; 190,000 compounds, 0.82% hits; SH-SY5Y APP 5'UTR-luciferase reporter, luminescence;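 active = inhibition above a set limit, derived from the sample mean plus 3 SD, cut at about 45% in these data; inconclusive = one replicate passes the limit while the other fails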
# 697 NFkB inh: inhibitors of PMA/ionomycin-induced NF-kB reporter, 697 cells, primary screen, B-cell NF-kB inhibitor project, cell-based, luminescence, uHTS; 697 B-cell NF-kB luciferase reporter, 16 h; inhibition, % at 4 µM; 330,000 compounds, 0.33% hits; in the data active = inhibition above about 35%
# Jurkat NFkB inh: inhibitors of induced NF-kB luciferase reporter, primary screen, TCR NF-kB activation inhibitor project, cell-based, luminescence, uHTS | Jurkat, PMA/ionomycin-induced NF-kB luciferase reporter | inhibition, % at 4 µM | 330,000 compounds, 0.53% hits; in the data active = inhibition above about 50%
# An asterisk follows results filed as active; ? = inconclusive; nt = not tested or not shown. The list is not random: actives were taken first. Their share in the collection is about 1.9%.
SMILES,aSyn UTR inh,Hep lipid drop,H9c2 TAG inh,APP transl inh,697 NFkB inh,Jurkat NFkB inh
COC(=O)c1c(NC(=S)Nc2ccc(C(=O)N3CCOCC3)cc2)sc2c1CCC2,-0.6,5.5,6.7,3.9,10.6,6.8
CC(C)(C)c1ccc(CN2N=Nc3ccccc3S2(=O)=O)cc1,-30.1,nt,51.4*,-12.5,-51.7,0.7
O=C(N/N=C/c1cccc2nccnc12)c1ccccc1O,6.3,27.4,23.8,nt,18.1,-0.3
Cc1ccccc1C(=O)O/N=C/c1c(N2CCOCC2)n(C)c2ccccc12,86.5*,nt,nt,30.2,34.8,32.6
Cc1ccc(-c2nn3cnnc3c3ccccc23)cc1C,64.2*,-3.6,-49.4,-30.9,-12.8,-0.3
N/C(=N\OC(=O)c1ccc(=O)n(Cc2ccccc2)c1)c1ccccn1,-29.3,-19.8,-4.0,-1.8,-73.1,-10.1
CCCn1c(N2CCN(CC(=O)c3c(C)n(C)c4ccc(OC)cc34)CC2)nc2c1c(=O)[nH]c(=O)n2C,62.6*,nt,3.3,3.3,15.3,5.0
CCCCOc1ccc(Br)cc1CSC(=N)N,-14.2,-14.1,8.1,51.5*,nt,nt
Cc1ccc(C(=O)CC2(O)C(=O)N(Cc3ccccc3)c3ccccc32)o1 (stereo unspecified),10.5,-10.1,4.8,-17.8,-4.9,-12.9
CCN(CC)S(=O)(=O)c1cc(NC(=O)C(=O)c2c(-c3ccccc3)cc3ccccn23)ccc1C,23.3,29.4,nt,93.0*,-46.2,16.5
COc1cccc(/C=N/Nc2ccc([N+](=O)[O-])cn2)c1O,102.1*,-9.7,nt,nt,-94.4,-3.8
CCc1ccc2c(c1)C1(NN=C(c3cccc4ccccc34)S1)C(=O)N2 (stereo unspecified),76.3*,-33.4,4.3,11.1,10.3,6.4
Cc1cccc2cc(C#N)c(SCC(=O)N3CC(=O)Nc4ccccc43)nc12,110.3*,nt,43.9,96.2*,-36.4,48.1
O=C(OCC(=O)N1CCN(c2ccccc2)CC1)C1CCCN1S(=O)(=O)c1ccc(Cl)cc1 (stereo unspecified),nt,nt,-25.0,nt,29.4,2.1
O=S(=O)(Nc1nc2ccccc2nc1-[n+]1cccc(N=C([O-])c2ccccc2Cl)c1)c1ccccc1,-19.7,-3.5,nt,nt,17.1,12.3
Cc1ccc(NC(=O)COc2ccccc2C(=O)NCc2ccccc2)cc1,nt,nt,9.7,nt,4.3,-1.3
NC(C(=O)O)C1ON=C(Cl)C1O (stereo unspecified),nt,nt,-5.9,nt,nt,nt
Cc1ccc2occ(C3N[C@H](C(=O)O)CS3)c(=O)c2c1 (stereo partly specified),6.9,nt,-1.4,1.0,12.0,13.2
O=C(COc1ccccc1)Nc1ccc(Cl)cn1,-114.4,24.8,-3.0,-54.9,-7.1,-39.5
O=C(Nc1ccc(Cl)c(C(F)(F)F)c1)c1ccncc1,0.7,-43.6,17.2,30.4,21.8,-4.6
COc1cc(OC)cc(C(=O)N2CCC(C(=O)NCCc3ccccc3)CC2)c1,-3.0,-10.0,nt,nt,-25.9,-24.4
O=C(CCN1C(=O)/C(=C\c2cccs2)SC1=S)NC1=NCCS1,-12.2,18.8,nt,8.2,-3.4,13.3
Cc1ccc(Nc2c(-c3ccccn3)nc3cc(C)ccn23)cc1,34.7,-1.8,40.6,59.8*,-4.8,8.8
O=C(O)CC(=O)Nc1ccc(Oc2ccc(C(F)(F)F)cn2)c(Cl)c1,64.6*,4.8,15.8,0.6,15.0,4.0
CSCCC(NS(=O)(=O)c1ccc2c(c1)OCCO2)C(=O)N(C)Cc1ccccc1F (stereo unspecified),nt,nt,-10.5,nt,21.2,1.0
SMILES,aSyn UTR inh,Hep lipid drop,H9c2 TAG inh,APP transl inh,697 NFkB inh,Jurkat NFkB inh
NC(c1csc(NC(=O)Nc2ccccc2Cl)n1)C1CCCCC1 (stereo unspecified),nt,nt,23.8,nt,nt,nt
O=C(Oc1ccc(Br)cc1C(=S)N1CCCCC1)c1cc([N+](=O)[O-])cc([N+](=O)[O-])c1,8.0,-7.2,nt,49.8*,10.8,-1.3
Cc1ccc(C(=O)N/C(=C\c2ccc(-c3ccccc3[N+](=O)[O-])o2)C(=O)NCCN(C)C)cc1,-22.7,3.9,57.2*,nt,-1.4,-16.5
CS(=O)(=O)Oc1ccc2c(c1)O/C(=C\c1cccc([N+](=O)[O-])c1)C2=O,-3.1,nt,nt,nt,8.1,-27.9
O=C(c1cccs1)c1no[n+]([O-])c1C(=O)c1cccs1,63.1*,nt,86.9,-8.6,11.5,5.0
Cc1ccc(-n2nc3c(N4CCC(C(=O)NCc5ccccc5C)CC4)nnc(C)c3c2C)cc1,45.2,-13.2,nt,nt,14.0,32.4
N#C/C(=C\c1cn(Cc2cccc(F)c2)c2ccccc12)C(=O)NCc1ccco1,64.5*,-2.5,-14.8,-7.4,11.4,4.2
CCCCc1ccc(-c2nn[nH]n2)nc1,nt,nt,4.3,nt,nt,nt
Fc1cccc(NC(=S)N2CCN(c3ccccn3)CC2)c1,-6.1,9.8,nt,nt,-3.1,-13.5
COc1ccc(-c2ccnc(-c3ccncc3)n2)cc1,-1.6,24.8,8.8,nt,-45.5,44.9
O=C(N/N=C/c1c[nH]c2ccccc12)c1[nH]c2ccc(Br)cc2c1-c1ccccc1,-26.4,23.0,32.3,91.9*,nt,nt
CC1Cc2ccccc2N1c1ncnc(N)c1[N+](=O)[O-] (stereo unspecified),68.7*,2.4,-0.5,48.2*,12.2,34.7
Cc1ccc2[nH]c3c(c2c1)CCCC3C(N)=O (stereo unspecified),-25.4,-7.4,nt,-15.9,17.0,-3.9
c1ccc(COc2ncnc3c2ncn3CCCN2CCN(c3ncccn3)CC2)cc1,nt,nt,7.8,nt,nt,nt
NC(=O)c1sc2nc(-c3ccccc3)c3c(c2c1N)CCCC3,-0.1,23.2,0.5,3.4,0.9,-1.4
Cc1csc(NC(=O)c2ccc(N3CCCC3=O)cc2)n1,101.0*,-27.3,5.4,-47.4,-66.6,-23.9
CC1=NN(c2ccc(C)c(C)c2)C(=O)/C1=C\C=C\c1ccc([N+](=O)[O-])o1,78.2*,7.0,31.3,94.8*,-42.1,2.3
CC(C(=O)Nc1nccs1)N1C(=O)c2ccccc2S1(=O)=O (stereo unspecified),5.7,nt,-0.7,nt,11.7,-2.7
CCOc1ccc(Nc2nc3cc(S(=O)(=O)N(CC)CC)ccc3o2)cc1,78.3*,8.4,nt,11.9,-83.5,-21.5
CCCn1nc(C(=O)NNC(=O)CCCOc2ccc(C)cc2)c2ccccc2c1=O,7.2,9.7,-6.1,nt,-10.9,5.3
O=C(Nc1ccccc1Sc1ccccc1)C1CCCO1 (stereo unspecified),15.4,-24.2,nt,48.7*,1.1,-2.6
CCNC(=O)Nc1ccc(OC)cc1OC,15.6,-0.3,nt,49.8*,16.1,12.3
Cc1ccc2c(c1)Oc1ccc([N+](=O)[O-])cc1C(=O)N2,-5.3,2.6,-4.0,-7.5,7.4,-4.0
CCOC(=O)c1[nH]c(C)c(C(=O)Nc2ccc(Cl)cc2)c1C,8.1,-23.4,-10.4,-3.4,16.5,-16.1
CCCNC(=O)c1ccc2c(=O)c(O)c(-c3cccc(Br)c3)[nH]c2c1,83.7*,-1.7,-9.7,nt,-57.0,3.4
